The list is not random: actives were taken first. Their share in the collection is about 1.1%.
PMI act satM6P = PMI (human) activation, high substrate | P34949 | coupled PMI enzyme assay, resazurin fluorescence, 20 min; stronger effect = higher value; 1 = untreated enzyme, 0 = substrate-free blank | 0.34% of 190,000 active | activation factor at 20 µM;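 active = activation factor of 2 or more at 20 µM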
Target sequence (P34949 whole entry, looked up): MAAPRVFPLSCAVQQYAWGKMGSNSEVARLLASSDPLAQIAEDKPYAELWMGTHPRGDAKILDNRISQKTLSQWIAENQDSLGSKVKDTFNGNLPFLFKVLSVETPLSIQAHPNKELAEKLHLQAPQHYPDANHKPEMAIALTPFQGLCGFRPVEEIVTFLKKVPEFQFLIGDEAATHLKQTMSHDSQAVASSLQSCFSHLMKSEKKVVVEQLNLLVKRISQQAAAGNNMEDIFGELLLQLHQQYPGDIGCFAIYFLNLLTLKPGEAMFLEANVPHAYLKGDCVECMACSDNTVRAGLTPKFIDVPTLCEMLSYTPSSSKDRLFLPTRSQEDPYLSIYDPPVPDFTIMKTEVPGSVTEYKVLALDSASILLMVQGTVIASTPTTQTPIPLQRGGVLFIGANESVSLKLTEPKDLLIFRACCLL
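Material: human phosphomannose isomerase with PGI, G6PDH, diaphorase coupling enzymes / Reagent: Man-6-P substrate 1.0 mM / Dosing: single compound dose of 20 µM, 1% DMSO final / Incubation: enzyme reaction with compound 20 min at room temperature / Signal: resorufin fluorescence (Ex 544/Em 590 nm) from resazurin via diaphorase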
Diaphorase inh = diaphorase inhibition or chemical oxidation counter-screen. 0.69% of 190,000 active. diaphorase resazurin-to-resorufin fluorescence, NADH, 16 min; bacterial (C. kluyveri) enzyme, not human. inhibition, % at 20 µM;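 active = primary screen inhibition at 20 µM above a set limit, cut at about 50% in these data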;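 note: plate controls were DMSO with full reaction for no effect and wells lacking NADH for full effect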
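Benchmarks: positive control wells lacking NADH, neutral wells with DMSO only. System: bacterial diaphorase enzyme (C. kluyveri). Input: 0.14 U/mL diaphorase, enzyme working solution. Detection: resorufin fluorescence, excitation 544 nm, emission 590 nm. Times: 16-min room-temperature incubation before reading.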
PMI act = activators of human phosphomannose isomerase; P34949; purified human PMI, coupled resazurin fluorescence, 20 min; stronger effect = higher value; 1 = vehicle control, 0 substrate-free wells; AID 1214; 0.005% of 190,000 active; activation factor at 20 µM;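 active = activation factor of 2 or more at 20 µM, relative to plate controls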
G6PDH counter = inhibits Leuconostoc G6PDH, flagging false hits in G6PDH-based assays; Purified L. mesenteroides G6PDH, diaphorase/resazurin coupled fluorescence, 45 min; inhibition, % at 5 µM; 0.12% of 200,000 active; AID 1020; in the data active = inhibition above about 50%
Diaphorase act = counter-screen for diaphorase-based assays: diaphorase activators and chemical reducers. AID 1229. activation factor at 20 µM. Diaphorase/resazurin coupled assay, resorufin fluorescence, 16 min; stronger effect = higher value; 1 = vehicle wells, 0 = NADH-free wells. 0.005% of 190,000 active;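 active = diaphorase activity raised at least twofold by the compound at 20 µM; inactive = activation factor below 2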
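Material: Purified diaphorase enzyme from Clostridium kluyveri | Buffer or medium: 50 mM HEPES pH 7.4 with 4.542 mM MgCl2, 0.005% Tween 20 | Times: 16 min enzyme reaction, ambient temperature | Signal: Red resorufin fluorescence at 544/590 nm excitation/emission | Measure: Increased resorufin signal from activators or reducing compounds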
Active calls of the source: *.

Screening O=C1C(=C(O)c2ccccc2)C(=O)c2ccccc21 returned PMI act satM6P 1.5, Diaphorase inh 4, PMI act 1.4, G6PDH counter 6 and Diaphorase act 1.
`CC12CCC(C(=O)Nc3nc4ccc(Br)cc4s3)(OC1=O)C2(C)C` (stereo unspecified) gave PMI act satM6P 1, Diaphorase inh 6, PMI act 1, G6PDH counter -2 and Diaphorase act 0.9.
`CCN(CC)S(=O)(=O)c1ccc(C(=O)NCCc2cc3c(OC)ccc(OC)c3[nH]c2=O)cc1` gave PMI act satM6P 0.8, Diaphorase inh 24, PMI act 0.8, G6PDH counter 14 and Diaphorase act 0.8.
Screening Cc1cc(C)n(CCNc2nc3nonc3nc2N2CCCCC2)n1 returned PMI act satM6P 1, Diaphorase inh -1, PMI act 0.9, G6PDH counter 4 and Diaphorase act 1.
O=C(COc1ccc(Cl)cc1Cl)NC(=S)Nc1ccccc1C(=O)O was read as PMI act satM6P 0.9, Diaphorase inh 53*, PMI act 0.9, G6PDH counter 8 and Diaphorase act 0.5.
CCCCN1C(=O)C(=O)N(CC(=O)NC2CCCc3ccccc32)C1=O (stereo unspecified) was read as PMI act satM6P 0.9, Diaphorase inh 3, PMI act 1, G6PDH counter 5 and Diaphorase act 1.
Screening Brc1ccc(CNc2cc3c(cc2Br)OCCO3)cc1 returned PMI act satM6P 0.9, Diaphorase inh 4, PMI act 1.1, G6PDH counter 5 and Diaphorase act 1.
`CSc1n[nH]c2nc3c(c(=O)n12)C1(CCCC1)Cc1ccccc1-3` gave PMI act satM6P 2.2*, Diaphorase inh 8, PMI act 1.6, G6PDH counter -3 and Diaphorase act 0.9.
For N/C(=N\OC(=O)c1ccc(Br)o1)c1ccccn1 the results were PMI act satM6P 1.1, Diaphorase inh 8, PMI act 1, G6PDH counter 7 and Diaphorase act 0.9.
For Cc1ccc(-c2n[nH]c(=S)n2/N=C/C=C/c2ccccc2[N+](=O)[O-])cc1 the results were PMI act satM6P 1, Diaphorase inh 55*, PMI act 0.9, G6PDH counter 1 and Diaphorase act 0.4.
For CC(C)NC(=S)N1CCN(S(=O)(=O)c2cccc(C(F)(F)F)c2)CC1 the results were PMI act satM6P 1, Diaphorase inh 15, PMI act 0.9, G6PDH counter 2 and Diaphorase act 0.8.
`Cc1cc(O)c(/C=N/Nc2cccc(Cl)c2)c(=O)o1` gave PMI act satM6P 2.5*, Diaphorase inh 11, PMI act 1.5, G6PDH counter -7 and Diaphorase act 0.9.
`CSc1cccc(-n2cc(-c3ccc4c(c3)OCO4)[nH]c2=O)c1` gave PMI act satM6P 2.1*, Diaphorase inh 28, PMI act 1.5, G6PDH counter 12 and Diaphorase act 0.7.
For Cc1ncsc1CCC(=O)N1CCCC(C(=O)c2ccc3c(c2)OCO3)C1 (stereo unspecified) the results were PMI act satM6P 0.9, Diaphorase inh 9, PMI act 0.9, G6PDH counter 12 and Diaphorase act 0.9.
`C=CCc1cccc2cc(C(=O)Nc3ccc(F)cc3)c(=O)oc12` gave PMI act satM6P 1.1, Diaphorase inh 2, PMI act 1, G6PDH counter 1 and Diaphorase act 1.
Screening N#Cc1c(NC(=O)CSc2nnc(-c3ccco3)n2-c2ccccc2)sc2c1CCC2 returned PMI act satM6P 1.1, Diaphorase inh 0, PMI act 1, G6PDH counter 5 and Diaphorase act 1.
S=c1[nH]ncn2c1cc1oc3ccccc3c12 was read as PMI act satM6P 1.3, Diaphorase inh 51*, PMI act 1, G6PDH counter 6 and Diaphorase act 0.5.
`O=C(NCCc1ccccc1)C(=O)Nc1ccc([N+](=O)[O-])cc1` gave PMI act satM6P 1, Diaphorase inh 13, PMI act 1, G6PDH counter 11 and Diaphorase act 0.9.
O=C1C=C(N(CCO)Cc2ccccc2)c2ccccc2C1=O was read as PMI act satM6P 0.4, Diaphorase inh 21, PMI act 0.6, G6PDH counter 54* and Diaphorase act 0.8.
Screening Cc1ccc2cc(/C=N/NC(=O)CN3CCCCC3)c(Cl)nc2c1 returned PMI act satM6P 1, Diaphorase inh -3, PMI act 0.9, G6PDH counter 5 and Diaphorase act 1.
CC1(C)Oc2ccc3ccc(=O)oc3c2C(N2CCCCC2)C1O (stereo unspecified) was read as PMI act satM6P 2.1*, Diaphorase inh 2, PMI act 1.5, G6PDH counter 13 and Diaphorase act 1.
Cc1cc(C(=O)N/N=C/c2cccc([N+](=O)[O-])c2O)n[nH]1 was read as PMI act satM6P 0.9, Diaphorase inh 50*, PMI act 0.5, G6PDH counter 35 and Diaphorase act 0.5.
Screening Cc1ccc(C(=O)O)cc1-c1ccc(/C=C2\SC(=O)N(CC(=O)Nc3ccccc3)C2=O)o1 returned PMI act satM6P 1, Diaphorase inh 57*, PMI act 1.1, G6PDH counter 9 and Diaphorase act 0.4.
Screening CC(Sc1ccc2c(c1)OCCO2)C(=O)Nc1ncc(Cl)cc1Cl (stereo unspecified) returned PMI act satM6P 1.1, Diaphorase inh 64*, PMI act 1, G6PDH counter 18 and Diaphorase act 0.4.
For COc1cc(-c2nc(S(=O)(=O)c3ccc(C)cc3)c(N(C)C)o2)cc(OC)c1OC the results were PMI act satM6P 2*, Diaphorase inh 4, PMI act 1.5, G6PDH counter -4 and Diaphorase act 1.
For CC1(C)Cc2c(sc(NC(=O)c3ccco3)c2C(=O)O)CO1 the results were PMI act satM6P 1, Diaphorase inh 18, PMI act 1, G6PDH counter 3 and Diaphorase act 0.8.
`O=C(O)c1ccc(-n2cc(-c3cc4ccccc4oc3=O)[nH]c2=S)cc1` gave PMI act satM6P 2.4*, Diaphorase inh 23, PMI act 1.7, G6PDH counter 2 and Diaphorase act 0.8.
Screening O=C1C=C(Nc2ccc(Cl)cc2Cl)CC(c2ccco2)C1 (stereo unspecified) returned PMI act satM6P 0.9, Diaphorase inh 10, PMI act 1.1, G6PDH counter 8 and Diaphorase act 0.9.
`CSc1cnn(Cc2ccccc2)c(=O)c1SCc1ccccc1` gave PMI act satM6P 2.5*, Diaphorase inh 17, PMI act 1.6, G6PDH counter -3 and Diaphorase act 0.8.

High-throughput results from PubChem.
